CTSL1 counter – Fasciola hepatica cathepsin L1 inhibitors, primary screen, counter-screen for PFM18AAP inhibitor project, biochemical, QFRET, fluorogenic peptide substrate. recombinant F. hepatica cathepsin L1, Z-Leu-Arg-MCA fluorescence. inhibition, % at 5.96 µM. 300,000 compounds, 0.49% hits. AID 1906, 2009;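 active = inhibition above the mean of all tested compounds plus 3 SD, set per screening campaign, cut at about 17% in these data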
ARFGAP1 inhibitor – inhibitors of rat ARFGAP1 GAP activity, primary screen, biochemical, fluorescence polarization, GDP tracer. ADP-ribosylation factor GTPase-activating protein 1 (Rattus norvegicus), Q62848. Arfgap1-stimulated ARF1 GTP hydrolysis, GDP FP detection. inhibition, % at 16.5 µM. 360,000 compounds, 0.26% hits;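 active = inhibition above a per-plate limit, mean inhibition of low control wells plus 3 SD, cut at about 25% in these data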
Target sequence (Q62848 1-136 limits assumed): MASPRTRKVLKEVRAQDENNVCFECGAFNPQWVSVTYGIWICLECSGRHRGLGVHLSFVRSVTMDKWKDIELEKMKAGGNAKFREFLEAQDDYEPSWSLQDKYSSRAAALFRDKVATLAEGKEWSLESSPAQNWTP
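Material – truncated rat Arfgap1 GAP domain · Buffer or medium – HEPES-based buffer, pH 7.5 · Reagent – human ARF1(Δ1-17)-GTP substrate · Dosing – 16.5 µM single point, 1.26% DMSO · Schedule – GTP hydrolysis reaction 2 h at 25 °C · Technique – GDP detection by fluorescence polarization · Benchmarks – No-Arfgap1 wells (100%) versus DMSO full-reaction wells (0%) · Repeats – single replicate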
ASAP1 inh – inhibitors of human ASAP1 ArfGAP activity, primary screen, biochemical, fluorescence polarization. Arf-GAP with SH3 domain, ANK repeat and PH domain-containing protein 1 (Homo sapiens), …. 360,000 compounds, 0.19% hits. inhibition, % at 16.5 µM. ASAP1-stimulated ARF1 GTP hydrolysis, GDP FP detection; in the data active = inhibition above about 25%
Target sequence (Q9ULH1 325-724 limits assumed): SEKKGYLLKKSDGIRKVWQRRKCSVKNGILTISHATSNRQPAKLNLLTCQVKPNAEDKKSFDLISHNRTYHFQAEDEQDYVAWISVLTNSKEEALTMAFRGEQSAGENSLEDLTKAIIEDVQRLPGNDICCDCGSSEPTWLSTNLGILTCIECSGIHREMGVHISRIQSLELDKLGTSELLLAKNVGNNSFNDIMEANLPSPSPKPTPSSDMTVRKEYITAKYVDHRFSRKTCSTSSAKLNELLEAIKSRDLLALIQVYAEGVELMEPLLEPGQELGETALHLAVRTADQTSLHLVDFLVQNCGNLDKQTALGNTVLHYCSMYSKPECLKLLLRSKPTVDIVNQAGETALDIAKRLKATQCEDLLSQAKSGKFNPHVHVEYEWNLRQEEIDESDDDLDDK
HCV core dimer – inhibitors of HCV core protein dimerization, primary screen, biochemical, TR-FRET, high-throughput; TR-FRET GST/Flag-core106 dimerization, 1536-well; inhibition, % at 5 µM; 300,000 compounds, 0.33% hits; AID 1899, 2009;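 active = inhibition above the mean of all tested compounds plus 3 SD, set per screening campaign, cut at about 45% in these data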
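Material: Tagged HCV core106 pair (GST and Flag) | Amount: GST-core106 13.5 nM, Flag-core106 17 nM | Medium: KF-containing HEPES buffer, pH 7.45, DTT, CHAPS, BSA | Reagent: Eu donor and XL665 acceptor anti-tag antibodies | Schedule: 4 h at 22.5 °C | Technique: Time-resolved FRET, ex 340 nm, em 617 and 671 nm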
GC-A act – GC-A stimulated cGMP production enhancers – HEK293 GC-A cells, cGMP TR-FRET, EC30 ANP, primary screen; Atrial natriuretic peptide receptor 1 (Homo sapiens), P16066; 0% at EC30 ANP, 100% saturating ANP; activation, % at 10 µM; 370,000 compounds, 0.14% hits; AID 1671463, 2021; in the data active = activation above about 40%
GC-B act – human GC-B receptor activators, primary screen, HEK293 GC-B cells, cGMP TR-FRET, EC30 CNP; 0% at EC30 CNP, 100% saturating CNP; activation, % at 10 µM; 370,000 compounds, 0.11% hits; AID 1920062, 2024;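 active = activation at 10 µM reaching about 35% in either raw or pattern-adjusted values, limit read from the data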
Hits are given with their value. Only some compounds are listed: those with a hit (about 1.2% of all), similar ones and a draw of the others.

Screening COc1ccc(CN(C)C(=O)c2cccc(NS(=O)(=O)c3ccccc3)c2)cc1F returned CTSL1 counter inactive, ARFGAP1 inhibitor inactive, ASAP1 inh inactive, HCV core dimer inactive, GC-A act inactive and GC-B act inactive.
COc1cc(C(C)=O)ccc1Oc1ncnc2c1cnn2-c1cccc(Cl)c1 was read as CTSL1 counter inactive, ARFGAP1 inhibitor inactive, ASAP1 inh inactive, HCV core dimer inactive, GC-A act inactive and GC-B act inactive.
c1ccc(OCc2nnc3sc(C4COc5ccccc5O4)nn23)cc1 (stereo not given) was read as CTSL1 counter inactive, ARFGAP1 inhibitor inactive, ASAP1 inh inactive, HCV core dimer 51, GC-A act inactive and GC-B act inactive.
Screening CCc1c(-c2ccccc2F)ncn1Cc1cccc(-c2ccccc2)c1 returned ARFGAP1 inhibitor inactive, ASAP1 inh inactive, GC-A act inactive and GC-B act inactive.
`Cc1ccc(S(=O)(=O)N(C)C)cc1NC(=O)Nc1ccccc1` gave CTSL1 counter inactive, ARFGAP1 inhibitor inactive, ASAP1 inh inactive, HCV core dimer inactive, GC-A act inactive and GC-B act inactive.
COc1ccccc1Nc1ncc(-c2cccs2)s1 was read as CTSL1 counter inactive, ARFGAP1 inhibitor inactive, ASAP1 inh inactive, HCV core dimer 50, GC-A act inactive and GC-B act inactive.
For CC(=O)c1ccccc1NC(=O)CN1C(=O)CS/C1=C\c1nc(-c2ccc(C)cc2)cs1 the results were CTSL1 counter 18, ARFGAP1 inhibitor inactive, ASAP1 inh inactive, HCV core dimer inactive, GC-A act inactive and GC-B act inactive.
`Cc1ccc(S(=O)(=O)CCC(=O)c2cccc([N+](=O)[O-])c2)cc1` gave CTSL1 counter 20, ARFGAP1 inhibitor inactive, ASAP1 inh inactive, HCV core dimer inactive, GC-A act inactive and GC-B act inactive.
Fc1ccc(Cc2nnc(-c3cccs3)o2)cc1 was read as CTSL1 counter inactive, ARFGAP1 inhibitor inactive, ASAP1 inh inactive, HCV core dimer inactive, GC-A act inactive and GC-B act inactive.
For CC(C)CC(NC(=O)C(COCc1ccccc1)NC(=O)OC(C)(C)C)C(=O)NN (stereo not given) the results were CTSL1 counter 18, ARFGAP1 inhibitor inactive, ASAP1 inh inactive, HCV core dimer inactive, GC-A act inactive and GC-B act inactive.
Screening COc1ccc(CNC(=S)Nc2ccc(OC)cc2)cc1 returned CTSL1 counter inactive, ARFGAP1 inhibitor inactive, ASAP1 inh inactive, HCV core dimer inactive, GC-A act inactive and GC-B act inactive.
For N=c1c(C(=O)NCc2ccc3c(c2)OCO3)cc2c(=O)n3ccccc3nc2n1CC1CCCO1 (stereo not given) the results were CTSL1 counter inactive, ARFGAP1 inhibitor inactive, ASAP1 inh inactive, HCV core dimer inactive, GC-A act inactive and GC-B act inactive.
`Cc1nn(C)c(C)c1NC(=O)Nc1ccc(Cl)c(Cl)c1` gave CTSL1 counter 20, ARFGAP1 inhibitor inactive, ASAP1 inh inactive, HCV core dimer inactive, GC-A act inactive and GC-B act inactive.
Screening COc1ccc(S(=O)(=O)NCc2cccnc2)cc1OC returned CTSL1 counter inactive, ARFGAP1 inhibitor inactive, ASAP1 inh inactive, HCV core dimer inactive, GC-A act inactive and GC-B act inactive.
`N#CCCN1CCN(C(=S)c2ccc(-c3cccc(Cl)c3)o2)CC1` gave CTSL1 counter inactive, ARFGAP1 inhibitor inactive, ASAP1 inh inactive, HCV core dimer inactive, GC-A act inactive and GC-B act 73.
C=CCNc1nnnc2c1sc1nc(N3CCOCC3)c3c(c12)CCCC3 was read as CTSL1 counter inactive, ARFGAP1 inhibitor inactive, ASAP1 inh inactive, HCV core dimer inactive, GC-A act 50 and GC-B act 58.
`CC(=O)Nc1ccc(C#Cc2ccc(NC(C)=O)cc2)cc1` gave CTSL1 counter inactive, ARFGAP1 inhibitor inactive, ASAP1 inh inactive, HCV core dimer inactive, GC-A act inactive and GC-B act inactive.
Screening CC(=O)Oc1oc(-c2ccccc2)nc1/C=N/c1ccccn1 returned CTSL1 counter 26, ARFGAP1 inhibitor inactive, ASAP1 inh inactive, HCV core dimer inactive, GC-A act inactive and GC-B act inactive.
Cc1c(Cl)ccc2c1NC(=O)[C@]21[C@@H]2C(=O)N(Cc3ccccc3)C(=O)[C@@H]2[C@@H]2CCCN21 was read as CTSL1 counter inactive, ARFGAP1 inhibitor inactive, ASAP1 inh inactive, HCV core dimer inactive, GC-A act inactive and GC-B act inactive.
Screening Cn1cc([N+](=O)[O-])c(C(=O)Nc2nc(-c3ccc(Cl)cc3)cs2)n1 returned CTSL1 counter inactive, ARFGAP1 inhibitor inactive, ASAP1 inh inactive, HCV core dimer inactive, GC-A act 60 and GC-B act inactive.
For O=C(O)CSC(C(=O)Nc1ccc(C(F)(F)F)cc1)c1ccccc1 (stereo not given) the results were CTSL1 counter inactive, ARFGAP1 inhibitor inactive, ASAP1 inh inactive, HCV core dimer inactive, GC-A act inactive and GC-B act inactive.
For COc1ccc(/C=C(/NC(=O)c2ccccc2)C(=O)N/N=C/c2ccncc2)cc1 the results were CTSL1 counter inactive, ARFGAP1 inhibitor inactive, ASAP1 inh inactive, HCV core dimer inactive, GC-A act inactive and GC-B act inactive.
CCn1c2ccccc2c2cc(NC(=O)C3CCN(S(=O)(=O)c4cccs4)CC3)ccc21 was read as CTSL1 counter inactive, ARFGAP1 inhibitor inactive, ASAP1 inh inactive, HCV core dimer inactive, GC-A act inactive and GC-B act inactive.
`NC1=C(Br)C(=O)c2ccccc2C1=O` gave CTSL1 counter 35, ARFGAP1 inhibitor inactive, ASAP1 inh inactive, HCV core dimer inactive, GC-A act inactive and GC-B act inactive.
COc1cc(OC)cc(C(=O)N/N=C/c2ccc(OC)c(COc3ccc(F)cc3)c2)c1 was read as CTSL1 counter inactive, ARFGAP1 inhibitor inactive, ASAP1 inh inactive, HCV core dimer inactive, GC-A act inactive and GC-B act inactive.
For CN(C)S(=O)(=O)Oc1ccsc1C(=O)Nc1ccc(Cl)cc1 the results were CTSL1 counter inactive, ARFGAP1 inhibitor inactive, ASAP1 inh inactive, HCV core dimer inactive, GC-A act inactive and GC-B act inactive.
COc1ccc2nc(NC(=O)CN(c3ccc(C)cc3)S(=O)(=O)c3c(C)nn(C)c3C)sc2c1 was read as CTSL1 counter inactive, ARFGAP1 inhibitor 28, ASAP1 inh inactive, HCV core dimer inactive, GC-A act inactive and GC-B act inactive.
`N#Cc1c(NC(=O)CSc2nnc(-c3ccco3)n2-c2ccccc2)sc2c1CCC2` gave CTSL1 counter inactive, ARFGAP1 inhibitor inactive, ASAP1 inh inactive, HCV core dimer 64, GC-A act inactive and GC-B act inactive.

Screening results as filed in PubChem BioAssay.
